Assay results reported in PMC7111685 (Phytochemistry, 2015).

Columns and labels:
[1] = Cytotoxicity assay; format: cell-based; details: African green monkey, Vero cells
In short: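 Vero cells grown in DMEM with 10% FBS and penicillin/streptomycin, plated at 1 × 10^5 cells/well and grown 24 h. Exposed 48 h to various concentrations of test compound, final DMSO under 0.05% (v/v). MTT solution (2 mg/mL) added for 4 h, supernatant removed, formazan dissolved in DMSO, absorbance read at 550 nm. Viability expressed relative to control wells; CC50 by regression analysis.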

[2] = tested on: porcine epidemic diarrhea virus (PEDV); assay: Cytopathic effect; format: cell-based
In short: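 Vero cells (DMEM, 10% FBS, penicillin/streptomycin) seeded at 1 × 10^5 cells/well and PBS-washed a day later. Near-confluent monolayers were inoculated with PEDV at 0.01 MOI for 2 h, then given DMEM with various concentrations of test compound. After 72 h at 37 °C, 5% CO2, MTT solution (2 mg/mL) was added for 4 h. EC50 came from regression analysis; SI = CC50/EC50.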

- EC50 ([2]; Porcine epidemic diarrhea virus, Vero, 72 h): 5.58 ± 0.53 µM
Structure (SMILES): O=c1cnn([C@@H]2O[C@H](CO)[C@@H](O)[C@H]2O)c(=O)[nH]1 [Compound 6-Azauridine, 6-Azauridine]
- CC50 at 48 h [1]: 44.5 ± 6.11 µM
- SI ([2]; selective index, SI = CC50/EC50): 7.98 ± 0.37
